Assay results as given in ChEMBL document CHEMBL2439973, “Discovery of VU0409106: A negative allosteric modulator of mGlu5 with activity in a mouse model of anxiety” (Bioorg Med Chem Lett, 2013).
Calls of active or inactive are those of the source. No cut-off for these calls is given here.

Legend:
[1] = target: Endothelin-1 receptor (Homo sapiens) (UniProt P25101); assay: Displacement of [125I]-Endothelin-1 from human recombinant ETA receptor expressed in CHO-K1 cells at 10 uM relative to control; format: cell-based
Summary of the method: (§1)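 Tested once at 10 μM in a commercial radioligand binding panel of 68 GPCRs, ion channels, kinases and transporters. Activity is given as displacement of each radioligand relative to control.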

[2] = species: Rattus norvegicus; assay: Displacement of [35S]-ATP-alpha-S from purinergic P2Y receptor in rat brain at 10 uM relative to control; format: tissue-based; summary of the method: as §1
[3] = species: Mesocricetus auratus; assay: Displacement of [3H]-Glyburide from ATP-sensitive potassium channel in hamster pancreatic HIT-T15 beta cells at 10 uM relative to control; summary of the method: as §1
[4] = species: Rattus norvegicus; assay: Displacement of [125I]-Omega-Conotoxin GVIA from N-type calcium channel in rat frontal brain at 10 uM relative to control; summary of the method: as §1
[5] = target: Beta-1 adrenergic receptor (Homo sapiens) (UniProt P08588); assay: Displacement of [125I]-Cyanopindolol from human recombinant adrenergic beta1 receptor expressed in CHO-K1 cells at 10 uM relative to control; format: cell-based; summary of the method: as §1
[6] = system: Mus musculus; assay: Anxiolytic activity in ip dosed Harlan CD-1 mouse assessed as inhibition of marble burying behavior; format: functional, organism-based
Summary of the method: (§2)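 Marble burying in mice with deep bedding; compound given IP at a range of doses with 15 min pretreatment, n = 8 per dose; marbles buried counted, brain samples collected right after testing for exposure; comparison to vehicle by Dunnett's test.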

[7] = target: Sigma non-opioid intracellular receptor 1 (Homo sapiens) (UniProt Q99720); assay: Displacement of [3H]-Haloperidol from sigma1 receptor in human Jurkat cells at 10 uM relative to control; format: cell-based; summary of the method: as §1
[8] = target: Sodium-dependent dopamine transporter (Homo sapiens) (UniProt Q01959); assay: Displacement of [125I]-RTI-55 from human recombinant DAT expressed in CHO-K1 cells at 10 uM relative to control; format: cell-based; summary of the method: as §1
[9] = target: Sodium-dependent serotonin transporter (Homo sapiens) (UniProt P31645); assay: Displacement of [3H]-Paroxetine from human recombinant SERT expressed in HEK293 cells at 10 uM relative to control; format: cell-based
[10] = system: IMR-32; assay: Displacement of [125I] Epibatidine from nicotinic acetylcholine receptor in human IMR32 cells at 10 uM relative to control; format: cell-based; summary of the method: as §1
[11] = target: B2 bradykinin receptor (Homo sapiens) (UniProt P30411); assay: Displacement of [3H]-Bradykinin from human recombinant bradykinin B2 receptor expressed in rat Chem-1 cells at 10 uM relative to control; format: cell-based; summary of the method: as §1
[12] = target: Cannabinoid receptor 1 (Homo sapiens) (UniProt P21554); assay: Displacement of [3H]-SR141716A from human recombinant CB1 receptor expressed in rat Chem-1 cells at 10 uM relative to control; format: cell-based
[13] = system: Mus musculus; assay: Anxiolytic activity in Harlan CD-1 mouse assessed as inhibition of marble burying behavior at >= 3 mg/kg, ip; format: functional, organism-based; set-up: dose 3 mg/kg; summary of the method: as §2
[14] = target: Acetylcholine receptor subunit alpha (Homo sapiens) (UniProt P02708); assay: Displacement of [125I]-alpha-Bungarotoxin from nicotinic acetylcholine alpha1 receptor bungarotoxin binding site in human RD cells at 10 uM relative to control; format: cell-based; summary of the method: as §1
[15] = target: Epidermal growth factor receptor (Homo sapiens) (UniProt P00533); assay: Displacement of [125I]-EGF from epidermal growth factor receptor in human A431 cells at 10 uM relative to control; format: cell-based; conditions: A-431; summary of the method: as §1
[16] = target: Metabotropic glutamate receptor 4 (Rattus norvegicus) (UniProt P31423); assay: Allosteric modulation of rat mGlu4 receptor expressed in HEK293 cells coexpressing G protein-activated inward rectifier potassium channel assessed as effect on glutamate-induced thallium flux at 10 uM; format: cell-based
[17] = target: 5-hydroxytryptamine receptor 2B (Homo sapiens) (UniProt P41595); assay: Displacement of [3H]-Lysergic acid diethylamide from human recombinant 5-HT2B receptor expressed in CHO-K1 cells at 10 uM relative to control; format: cell-based; summary of the method: as §1
[18] = Cmax in CD-1 mouse brain at 10 mg/kg, ip by LC-MS/MS analysis; format: ADME, organism-based; set-up: dose 10 mg/kg, route intraperitoneal
[19] = target: Histamine H2 receptor (Homo sapiens) (UniProt P25021); assay: Displacement of [125I]-Aminopotentidine from human recombinant histamine H2 receptor expressed in CHO-K1 cells at 10 uM relative to control; format: cell-based; summary of the method: as §1
[20] = species: Oryctolagus cuniculus; assay: Displacement of [3H]-alpha,beta-Methylene-ATP from purinergic P2x receptor in rabbit urinary bladder at 10 uM relative to control
[21] = target: Prostaglandin E2 receptor EP4 subtype (Homo sapiens) (UniProt P35408); assay: Displacement of [3H]-PGE2 from human recombinant prostanoid EP4 receptor expressed in rat Chem-1 cells at 10 uM relative to control; format: cell-based
[22] = target: D(3) dopamine receptor (Homo sapiens) (UniProt P35462); assay: Displacement of [3H]-Spiperone from human recombinant dopamine D3 receptor expressed in CHO cells at 10 uM relative to control; format: cell-based
[23] = target: B1 bradykinin receptor (Homo sapiens) (UniProt P46663); assay: Displacement of [3H]-(Des-Arg10)-Kallidin from bradykinin B1 receptor in human IMR90 cells at 10 uM relative to control; format: cell-based; conditions: IMR-90; summary of the method: as §1
[24] = species: Mus musculus; assay: Displacement of [3H]-PDBu from phorbol ester receptor in mouse brain at 10 uM relative to control; format: tissue-based; summary of the method: as §1
[25] = target: Histamine H1 receptor (Homo sapiens) (UniProt P35367); assay: Displacement of [3H]-Pyrilamine from human recombinant histamine H1 receptor expressed in CHO-K1 cells at 10 uM relative to control; format: cell-based
[26] = species: Rattus norvegicus; assay: Displacement of [3H]-Muscimol from central-type GABAA receptor muscimol binding site in cerebellum-less rat brain homogenate at 10 uM relative to control; format: tissue-based; summary of the method: as §1
[27] = system: CHO-K1; assay: Displacement of [3H]-Spiperone from human recombinant dopamine D4.2 receptor expressed in CHO-K1 cells at 10 uM relative to control; format: cell-based
[28] = target: Beta-2 adrenergic receptor (Homo sapiens) (UniProt P07550); assay: Displacement of [3H]-CGP-12177 from human recombinant adrenergic beta2 receptor expressed in CHO cells at 10 uM relative to control; format: cell-based; summary of the method: as §1
[29] = target: Glutamate NMDA receptor (Rattus norvegicus) (UniProt P35439+Q00959+Q00960+Q00961+Q62645+Q8VHN2+Q9R1M7); assay: Displacement of [3H]-MDL 105,519 from NMDA receptor glycine binding site in rat cerebral cortex at 10 uM relative to control; format: tissue-based; summary of the method: as §1
[30] = target: Alpha-2A adrenergic receptor (Homo sapiens) (UniProt P08913); assay: Displacement of [3H]-Rauwolscine from human recombinant adrenergic alpha2A receptor expressed in CHO-K1 cells at 10 uM relative to control; format: cell-based
[31] = species: Rattus norvegicus; assay: Displacement of [3H]-Batrachotoxin from sodium channel site 2 in rat brain at 10 uM relative to control; format: tissue-based; summary of the method: as §1
[32] = target: Neuropeptide Y receptor type 1 (Homo sapiens) (UniProt P25929); assay: Displacement of [125I]-Peptide YY from neuropeptide Y Y1 receptor in human SK-N-MC cells at 10 uM relative to control; format: cell-based; summary of the method: as §1
[33] = species: Mus musculus; assay: Displacement of [125I]-Interleukin-1beta from IL-1 receptor in mouse 3T3-SWISS cells at 10 uM relative to control; format: cell-based; summary of the method: as §1

Beta-2 adrenergic receptor (Homo sapiens), sequence (P07550 whole entry, looked up): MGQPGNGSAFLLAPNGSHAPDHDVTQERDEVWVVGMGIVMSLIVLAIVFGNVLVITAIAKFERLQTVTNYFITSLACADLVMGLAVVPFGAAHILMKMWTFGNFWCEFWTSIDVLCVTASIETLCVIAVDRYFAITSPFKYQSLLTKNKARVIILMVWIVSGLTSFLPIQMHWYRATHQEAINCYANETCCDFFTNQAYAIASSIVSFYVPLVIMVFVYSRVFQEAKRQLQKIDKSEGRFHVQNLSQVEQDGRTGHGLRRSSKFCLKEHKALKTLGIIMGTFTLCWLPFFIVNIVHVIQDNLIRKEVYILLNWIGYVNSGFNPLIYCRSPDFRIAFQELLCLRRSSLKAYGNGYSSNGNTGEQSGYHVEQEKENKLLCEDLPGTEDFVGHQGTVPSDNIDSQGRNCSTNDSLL
5-hydroxytryptamine receptor 2B (Homo sapiens), sequence (P41595 whole entry): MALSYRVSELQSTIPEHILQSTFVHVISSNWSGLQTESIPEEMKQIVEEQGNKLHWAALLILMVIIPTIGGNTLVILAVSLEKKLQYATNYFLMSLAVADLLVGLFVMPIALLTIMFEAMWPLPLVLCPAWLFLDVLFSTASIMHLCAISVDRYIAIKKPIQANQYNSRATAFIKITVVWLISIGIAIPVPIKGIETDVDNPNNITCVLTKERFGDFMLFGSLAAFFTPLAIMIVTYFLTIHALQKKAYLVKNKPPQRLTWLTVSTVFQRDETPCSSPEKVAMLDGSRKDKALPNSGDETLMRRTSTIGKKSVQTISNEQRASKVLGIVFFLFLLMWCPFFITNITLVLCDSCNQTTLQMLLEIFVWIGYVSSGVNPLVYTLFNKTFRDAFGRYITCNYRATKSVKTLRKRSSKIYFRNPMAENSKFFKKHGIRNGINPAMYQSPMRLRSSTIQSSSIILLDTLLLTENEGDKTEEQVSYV
Cannabinoid receptor 1 (Homo sapiens), sequence (P21554 whole entry): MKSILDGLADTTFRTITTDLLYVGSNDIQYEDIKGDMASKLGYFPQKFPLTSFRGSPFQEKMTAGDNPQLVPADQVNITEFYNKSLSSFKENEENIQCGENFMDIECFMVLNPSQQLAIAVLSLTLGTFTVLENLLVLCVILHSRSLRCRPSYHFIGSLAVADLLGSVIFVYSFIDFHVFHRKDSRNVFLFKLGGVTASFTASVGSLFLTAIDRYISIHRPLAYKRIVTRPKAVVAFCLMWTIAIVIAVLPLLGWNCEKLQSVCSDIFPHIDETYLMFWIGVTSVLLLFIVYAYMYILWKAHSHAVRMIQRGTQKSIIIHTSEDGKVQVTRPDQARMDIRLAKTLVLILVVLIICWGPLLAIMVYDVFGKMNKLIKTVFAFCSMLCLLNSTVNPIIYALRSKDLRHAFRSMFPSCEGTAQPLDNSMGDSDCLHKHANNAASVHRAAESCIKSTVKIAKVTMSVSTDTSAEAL
D(3) dopamine receptor (Homo sapiens), sequence (P35462 whole entry): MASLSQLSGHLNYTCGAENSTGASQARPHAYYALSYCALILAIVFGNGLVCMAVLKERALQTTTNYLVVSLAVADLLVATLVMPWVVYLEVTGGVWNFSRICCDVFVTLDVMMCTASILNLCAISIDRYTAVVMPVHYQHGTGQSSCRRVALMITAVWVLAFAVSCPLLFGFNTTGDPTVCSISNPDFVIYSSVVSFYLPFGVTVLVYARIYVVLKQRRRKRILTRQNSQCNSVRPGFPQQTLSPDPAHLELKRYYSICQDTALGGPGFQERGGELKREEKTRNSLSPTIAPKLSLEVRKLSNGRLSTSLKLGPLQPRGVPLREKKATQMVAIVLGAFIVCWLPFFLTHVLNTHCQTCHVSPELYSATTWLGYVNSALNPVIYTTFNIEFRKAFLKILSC
Acetylcholine receptor subunit alpha (Homo sapiens), sequence (P02708 whole entry): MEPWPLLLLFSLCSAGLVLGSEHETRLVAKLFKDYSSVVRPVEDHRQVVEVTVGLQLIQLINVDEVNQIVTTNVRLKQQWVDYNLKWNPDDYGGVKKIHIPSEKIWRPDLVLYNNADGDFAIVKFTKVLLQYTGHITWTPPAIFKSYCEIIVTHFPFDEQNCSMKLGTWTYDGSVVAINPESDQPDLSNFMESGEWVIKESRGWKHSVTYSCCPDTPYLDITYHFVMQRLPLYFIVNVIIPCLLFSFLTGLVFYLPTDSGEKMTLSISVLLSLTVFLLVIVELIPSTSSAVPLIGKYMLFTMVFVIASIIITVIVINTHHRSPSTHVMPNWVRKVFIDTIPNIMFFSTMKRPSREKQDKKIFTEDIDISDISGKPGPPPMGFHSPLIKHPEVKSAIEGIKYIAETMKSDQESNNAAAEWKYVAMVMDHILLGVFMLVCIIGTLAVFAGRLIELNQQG
Beta-1 adrenergic receptor (Homo sapiens), sequence (P08588 whole entry, looked up): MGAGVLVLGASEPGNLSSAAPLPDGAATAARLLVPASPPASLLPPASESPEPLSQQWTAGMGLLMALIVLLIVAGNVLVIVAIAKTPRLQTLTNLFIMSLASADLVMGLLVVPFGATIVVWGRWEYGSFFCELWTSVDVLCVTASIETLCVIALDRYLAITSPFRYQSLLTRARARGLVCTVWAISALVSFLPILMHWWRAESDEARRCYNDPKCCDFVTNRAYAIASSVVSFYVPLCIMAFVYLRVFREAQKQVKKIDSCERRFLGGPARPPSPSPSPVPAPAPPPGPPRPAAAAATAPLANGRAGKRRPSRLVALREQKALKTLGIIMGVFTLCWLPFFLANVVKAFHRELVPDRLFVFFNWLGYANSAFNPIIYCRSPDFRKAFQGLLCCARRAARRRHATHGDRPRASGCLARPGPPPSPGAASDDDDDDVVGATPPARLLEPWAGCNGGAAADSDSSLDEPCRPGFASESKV
Histamine H2 receptor (Homo sapiens), sequence (P25021 whole entry): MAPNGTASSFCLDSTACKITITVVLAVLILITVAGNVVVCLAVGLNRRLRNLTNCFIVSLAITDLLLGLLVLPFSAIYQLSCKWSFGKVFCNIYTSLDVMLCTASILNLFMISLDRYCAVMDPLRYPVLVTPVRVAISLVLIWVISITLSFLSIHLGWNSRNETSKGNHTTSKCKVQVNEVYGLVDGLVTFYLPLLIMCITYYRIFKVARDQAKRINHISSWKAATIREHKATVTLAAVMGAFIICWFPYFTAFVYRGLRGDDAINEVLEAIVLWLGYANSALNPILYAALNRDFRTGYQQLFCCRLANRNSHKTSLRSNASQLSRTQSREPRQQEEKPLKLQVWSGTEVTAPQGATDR
Sodium-dependent serotonin transporter (Homo sapiens), sequence (P31645 whole entry, looked up): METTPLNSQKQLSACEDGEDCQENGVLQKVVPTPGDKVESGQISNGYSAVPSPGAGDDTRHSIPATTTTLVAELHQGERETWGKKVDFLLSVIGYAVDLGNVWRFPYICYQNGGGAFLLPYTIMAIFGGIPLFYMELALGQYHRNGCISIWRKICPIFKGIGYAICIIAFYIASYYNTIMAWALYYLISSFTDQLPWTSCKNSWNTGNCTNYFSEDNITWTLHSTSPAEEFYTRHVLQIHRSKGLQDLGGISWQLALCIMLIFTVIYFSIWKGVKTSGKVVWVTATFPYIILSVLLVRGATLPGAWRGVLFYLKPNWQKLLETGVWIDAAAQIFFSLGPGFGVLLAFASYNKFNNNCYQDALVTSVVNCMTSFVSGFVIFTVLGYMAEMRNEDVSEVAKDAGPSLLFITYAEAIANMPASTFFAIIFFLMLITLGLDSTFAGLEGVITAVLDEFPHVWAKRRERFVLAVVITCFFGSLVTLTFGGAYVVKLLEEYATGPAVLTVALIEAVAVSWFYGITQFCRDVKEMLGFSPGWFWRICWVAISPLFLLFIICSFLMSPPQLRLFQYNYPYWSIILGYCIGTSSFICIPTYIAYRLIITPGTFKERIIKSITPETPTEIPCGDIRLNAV
Neuropeptide Y receptor type 1 (Homo sapiens), sequence (P25929 whole entry): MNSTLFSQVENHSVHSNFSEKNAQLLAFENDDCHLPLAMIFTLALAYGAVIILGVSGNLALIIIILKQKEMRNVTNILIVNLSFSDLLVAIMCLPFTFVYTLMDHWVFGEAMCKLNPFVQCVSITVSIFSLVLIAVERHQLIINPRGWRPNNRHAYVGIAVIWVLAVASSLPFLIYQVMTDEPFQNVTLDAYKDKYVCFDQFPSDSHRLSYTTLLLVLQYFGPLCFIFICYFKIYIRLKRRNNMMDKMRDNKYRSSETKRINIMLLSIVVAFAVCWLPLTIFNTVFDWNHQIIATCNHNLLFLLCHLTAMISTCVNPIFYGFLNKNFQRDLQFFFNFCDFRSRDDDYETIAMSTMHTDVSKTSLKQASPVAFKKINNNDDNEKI
Histamine H1 receptor (Homo sapiens), sequence (P35367 whole entry): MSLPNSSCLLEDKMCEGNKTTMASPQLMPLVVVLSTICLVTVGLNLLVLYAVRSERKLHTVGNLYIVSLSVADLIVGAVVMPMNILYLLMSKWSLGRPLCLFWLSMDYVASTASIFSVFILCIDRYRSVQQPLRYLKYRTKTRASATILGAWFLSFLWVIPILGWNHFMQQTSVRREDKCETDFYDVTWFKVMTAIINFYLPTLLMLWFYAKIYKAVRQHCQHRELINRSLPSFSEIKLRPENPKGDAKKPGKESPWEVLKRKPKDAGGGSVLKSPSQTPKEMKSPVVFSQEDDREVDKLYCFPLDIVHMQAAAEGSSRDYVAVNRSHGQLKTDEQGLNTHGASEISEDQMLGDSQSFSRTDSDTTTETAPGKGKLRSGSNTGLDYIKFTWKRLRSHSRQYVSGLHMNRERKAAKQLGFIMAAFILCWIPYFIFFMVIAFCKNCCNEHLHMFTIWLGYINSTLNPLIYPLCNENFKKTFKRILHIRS
B2 bradykinin receptor (Homo sapiens), sequence (P30411 whole entry): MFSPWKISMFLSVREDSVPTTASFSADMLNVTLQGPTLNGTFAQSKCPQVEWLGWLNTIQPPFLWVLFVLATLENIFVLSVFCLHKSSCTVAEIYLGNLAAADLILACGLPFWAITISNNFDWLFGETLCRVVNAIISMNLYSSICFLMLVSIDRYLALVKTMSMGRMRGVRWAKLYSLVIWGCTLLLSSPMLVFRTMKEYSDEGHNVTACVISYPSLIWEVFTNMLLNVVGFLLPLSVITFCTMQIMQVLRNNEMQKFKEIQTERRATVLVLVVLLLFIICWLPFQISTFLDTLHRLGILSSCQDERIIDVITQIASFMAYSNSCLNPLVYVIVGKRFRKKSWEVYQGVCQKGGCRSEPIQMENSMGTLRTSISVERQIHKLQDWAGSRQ

Cc1csc(NC(=O)c2cc(F)cc(Oc3cncnc3)c2)n1
inhibition [1]: > 35% | inhibition [2]: > 35% | inhibition [3]: > 35% | inhibition [4]: > 35% | inhibition [5]: > 35% | inhibition [6]: Dose-dependent effect | inhibition [7]: > 35% | inhibition [8]: > 35% | inhibition [9]: > 35% | inhibition [10]: > 35% | inhibition [11]: > 35% | inhibition [12]: > 35% | inhibition [13]: Active | inhibition [14]: > 35% | inhibition [15]: > 35% | Activity [16]: inactive | inhibition [17]: > 35% | Cmax [18]: 1350 ng/g | inhibition [19]: > 35% | inhibition [20]: > 35% | inhibition [21]: > 35% | inhibition [22]: > 35% | inhibition [23]: > 35% | inhibition [24]: > 35% | inhibition [25]: > 35% | inhibition [26]: > 35% | inhibition [27]: > 35% | inhibition [28]: > 35% | inhibition [29]: > 35% | inhibition [30]: > 35% | inhibition [31]: > 35% | inhibition [32]: > 35% | inhibition [33]: > 35%
